Converted amounts (≈) assume the structure as drawn.
Assays:
[1] = Antiproliferative activity against human Molt4/C8 cells; assay type: functional, cell-based; settings: MOLT-4
In short: (§1)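 Suspension cells seeded at 50 × 10³ cells/well with a range of test compound concentrations. Cell number counted with a Coulter counter after 2 days (L1210) or 3 days (Molt4/C8, CEM). IC50 is the concentration that cuts cell growth by 50% versus untreated controls, read from plots of cell number (% of control) against concentration.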

[2] = test system: CCRF-CEM; experiment: Antiproliferative activity against human CEM cells; assay type: functional, cell-based; in short: as §1
[3] = test system: HeLa; experiment: Antiproliferative activity against human HeLa cells after 72 hrs by MTT assay; assay type: functional, cell-based
In short: (§2)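 Monolayers grown in DMEM with 10% FBS, 2 mM L-glutamine and penicillin/streptomycin at 37 °C, 5% CO2. Seeded at 1 × 10⁴–3 × 10⁴ cells/mL on day 0. Compounds from 0.04 M DMSO stocks added at five 10-fold dilutions (10⁻⁸–10⁻⁴ M final), with matched DMSO controls, for 72 h. MTT added for 4 h, formazan dissolved in DMSO, absorbance read at 570 nm. Percentage growth calculated against time-zero and untreated OD. IC50 is 50% inhibition of proliferation.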

[4] = test system: MCF7; experiment: Antiproliferative activity against human MCF7 cells after 72 hrs by MTT assay; assay type: functional, cell-based; settings: MCF7, 72 h; in short: as §2
[5] = test system: MIA PaCa-2; experiment: Antiproliferative activity against human MiaPaCa2 cells after 72 hrs by MTT assay; assay type: functional, cell-based; in short: as §2
[6] = test system: HEp-2; experiment: Antiproliferative activity against human Hep2 cells after 72 hrs by MTT assay; assay type: functional, cell-based; settings: HEp-2, 72 h; in short: as §2
[7] = test system: SW-620; experiment: Antiproliferative activity against human SW620 cells after 72 hrs by MTT assay; assay type: functional, cell-based; settings: SW-620, 72 h; in short: as §2
[8] = test system: WI-38; experiment: Antiproliferative activity against human WI38 cells after 72 hrs by MTT assay; assay type: functional, cell-based; settings: WI-38, 72 h; in short: as §2
[9] = test system: Human alphaherpesvirus 1; experiment: Antiviral activity against HSV1 KOS-induced cytopathogenicity in E6SM cells; assay type: functional; settings: Human alphaherpesvirus 1, KOS
[10] = test system: Human alphaherpesvirus 2; experiment: Antiviral activity against HSV2 G-induced cytopathogenicity in E6SM cells; assay type: functional; settings: Human alphaherpesvirus 2, G
[11] = test system: Vesicular stomatitis virus; experiment: Antiviral activity against in Vesicular stomatitis virus-induced cytopathogenicity in E6SM cells; assay type: functional
[12] = test system: Human alphaherpesvirus 1; experiment: Antiviral activity against HSV1 TK- KOS ACV-induced cytopathogenicity in E6SM cells; assay type: functional; settings: Human alphaherpesvirus 1, KOS
[13] = Cytotoxicity against E6SM cells; assay type: cell-based; settings: human
In short: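 Cells seeded at 5 × 10³ cells/well and exposed to medium containing a range of test compound concentrations. After 3 days at 37 °C, cell morphology examined microscopically. Reported as minimum cytotoxic concentration (MCC), the concentration causing a microscopically detectable alteration of normal cell morphology.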

[14] = test system: Sindbis virus; experiment: Antiviral activity against Sindbis virus-induced cytopathogenicity in Vero cells; assay type: functional
[15] = test system: Coxsackievirus B4; experiment: Antiviral activity against Coxsackie virus B4-induced cytopathogenicity in Vero cells; assay type: functional; settings: Enterovirus B
[16] = test system: Punta Toro virus; experiment: Antiviral activity against Punta Toro virus-induced cytopathogenicity in Vero cells; assay type: functional
[17] = test system: Vesicular stomatitis virus; experiment: Antiviral activity against in Vesicular stomatitis virus- induced cytopathogenicity in HeLa cells; assay type: functional
[18] = test system: L1210; experiment: Antiproliferative activity against mouse L1210 cells; assay type: functional, cell-based; in short: as §1
[19] = Homo sapiens, MIA PaCa-2, 72 h, read-out: IC50

Structure (SMILES)	IC50 [1]	IC50 [2]	IC50 [3]	IC50 [4]	IC50 [5, 19]	IC50 [6]	IC50 [7]	IC50 [8]	MIC [9]	MIC [10]	MIC [11]	MIC [12]	MCC ([13]; read-out: MCC)	MIC [14]	MIC [15]	MIC [16]	MIC [17]	IC50 [18]	IC50 ([5]; mia paca-2)	MCC ([13]; read-out: MIC)
C=CCc1cn(C/C=C2\OC(=O)C(OCc3ccccc3)=C2OCc2ccccc2)c(=O)[nH]c1=O	20 µM	20 µM	2.9 µM	4.7 µM	5 µM	4.7 µM	2.7 µM	10.4 µM	> 8 µM	> 8 µM	> 8 µM	> 8 µM	40 µM	24 µM (≈ 11.3 µg/mL)	24 µM (≈ 11.3 µg/mL)	> 40 µM	24 µM (≈ 11.3 µg/mL)	20 µM		
O=C1O/C(=C\Cn2cc(-c3ccccc3)c(=O)[nH]c2=O)C(OCc2ccccc2)=C1OCc1ccccc1	159 µM	122 µM	25 µM	18 µM	18 µM	22 µM	21 µM	28 µM	> 157 µM	> 157 µM	157 µM (≈ 79.8 µg/mL)	> 157 µM	787 µM	> 157 µM	> 157 µM	> 157 µM	> 157 µM	142 µM		
CC#Cc1cn(C/C=C2\OC(=O)C(OCc3ccccc3)=C2OCc2ccccc2)c(=O)[nH]c1=O	0.78 µM	0.77 µM	0.2 µM	0.2 µM		0.7 µM	0.3 µM	0.2 µM	> 0.4 µM	> 0.4 µM	> 0.4 µM	> 0.4 µM	2 µM	1.6 µM (≈ 0.753 µg/mL)	1.6 µM (≈ 0.753 µg/mL)	> 1.6 µM	1.6 µM (≈ 0.753 µg/mL)	0.47 µM	0.5 µM	
O=C1O/C(=C\Cn2cc(/C=C/Br)c(=O)[nH]c2=O)C(OCc2ccccc2)=C1OCc1ccccc1	≥ 200 µM	233 µM	45 µM	40 µM	> 100 µM	40 µM	> 100 µM	38 µM	> 150 µM	> 150 µM	150 µM (≈ 80.6 µg/mL)	> 150 µM	746 µM	> 150 µM	> 150 µM	> 150 µM	> 150 µM	196 µM		
Nc1nc2c(ncn2COC(CO)CO)c(=O)[nH]1 [GANCICLOVIR]									0.096 µM (≈ 0.0245 µg/mL)	0.096 µM (≈ 0.0245 µg/mL)	> 100 µM	0.8 µM (≈ 0.204 µg/mL)								> 100 µM
O=C1O/C(=C\Cn2cc(-c3ccc(Cl)o3)c(=O)[nH]c2=O)C(OCc2ccccc2)=C1OCc1ccccc1	158 µM	162 µM	≥ 100 µM	≥ 100 µM	≥ 100 µM	> 100 µM	> 100 µM	> 100 µM	> 150 µM	> 150 µM	150 µM (≈ 79.9 µg/mL)	> 150 µM	752 µM	> 150 µM	> 150 µM	> 150 µM	> 150 µM	165 µM		
C=C=Cc1cn(C/C=C2\OC(=O)C(OCc3ccccc3)=C2OCc2ccccc2)c(=O)[nH]c1=O	> 250 µM	> 250 µM	> 100 µM	77 µM	> 100 µM	> 100 µM	> 100 µM	> 100 µM	> 8 µM	> 8 µM	8 µM (≈ 3.76 µg/mL)	> 8 µM	40 µM	> 200 µM	> 200 µM	> 200 µM	> 40 µM	> 250 µM		
O=C1O/C(=C\Cn2cc(-c3cccs3)c(=O)[nH]c2=O)C(OCc2ccccc2)=C1OCc1ccccc1	150 µM	117 µM	18 µM	17 µM	16.5 µM	18 µM	21 µM	19 µM	> 156 µM	> 156 µM	> 156 µM	> 6.4 µM	780 µM	> 156 µM	> 156 µM	> 156 µM	> 156 µM	142 µM		
O=C1O/C(=C\Cn2cc(C#Cc3ccccc3)c(=O)[nH]c2=O)C(OCc2ccccc2)=C1OCc1ccccc1	108 µM	101 µM	> 100 µM	55 µM	> 100 µM	> 100 µM	> 100 µM	> 100 µM	> 40 µM	> 40 µM	> 40 µM	> 40 µM	200 µM	120 µM (≈ 63.9 µg/mL)	> 200 µM	> 200 µM	> 200 µM	108 µM		
NC(=O)c1ncn([C@@H]2O[C@H](CO)[C@@H](O)[C@H]2O)n1 [RIBAVIRIN]									500 µM (≈ 122 µg/mL)	300 µM (≈ 73.3 µg/mL)	> 500 µM	500 µM (≈ 122 µg/mL)		100 µM (≈ 24.4 µg/mL)	> 500 µM	300 µM (≈ 73.3 µg/mL)	100 µM (≈ 24.4 µg/mL)			> 500 µM
O=c1[nH]c(=O)n([C@H]2C[C@H](O)[C@@H](CO)O2)cc1/C=C/Br [BRIVUDINE]									0.48 µM (≈ 0.16 µg/mL)	300 µM (≈ 99.9 µg/mL)	> 500 µM	300 µM (≈ 99.9 µg/mL)		> 500 µM	> 500 µM	> 500 µM	> 500 µM			> 500 µM
Nc1nc2c(ncn2COCCO)c(=O)[nH]1 [ACYCLOVIR]									0.48 µM (≈ 0.108 µg/mL)	0.8 µM (≈ 0.18 µg/mL)	> 500 µM	60 µM (≈ 13.5 µg/mL)								> 500 µM
Nc1ncnc2c1ncn2C[C@H](O)CO [(S)-DHPA]														> 500 µM	> 500 µM	300 µM (≈ 62.8 µg/mL)	> 500 µM			

Reference: ChEMBL document CHEMBL1144557, “The novel C-5 aryl, alkenyl, and alkynyl substituted uracil derivatives of L-ascorbic acid: synthesis, cytostatic, and antiviral activity evaluations” (Bioorg Med Chem, 2007)
